According to ChEMBL document CHEMBL1153176, “2,6-Dithienyl-4-furyl pyridines: Synthesis, topoisomerase I and II inhibition, cytotoxicity, structure-activity relationship, and docking study” (Bioorg Med Chem Lett, 2010):
Structures can show the parent of a compound that is named as a salt.

Legend:
[1] = species: Bos taurus; assay: Inhibition of calf thymus topoisomerase 1-mediated relaxation of supercoiled pBR322 DNA at 20 uM after 30 mins by agarose gel electrophoresis
Summary of the method: (§1)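 Compound at 20 or 100 μM, 37 °C for 30 min. Stopped with SDS/dye mix, run on 1% agarose in TBE for 10 h, stained with ethidium bromide (0.5 μg/mL).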

[2] = species: Bos taurus; assay: Inhibition of calf thymus topoisomerase 1-mediated relaxation of supercoiled pBR322 DNA at 100 uM after 30 mins by agarose gel electrophoresis; summary of the method: as §1
[3] = molecular target: DNA topoisomerase 2-alpha (Homo sapiens) (UniProt P11388); assay: Inhibition of human topoisomerase 2 alpha-mediated relaxation of supercoiled pBR322 DNA at 100 uM after 30 mins by agarose gel electrophoresis
Chain of DNA topoisomerase 2-alpha (Homo sapiens) (P11388 whole entry): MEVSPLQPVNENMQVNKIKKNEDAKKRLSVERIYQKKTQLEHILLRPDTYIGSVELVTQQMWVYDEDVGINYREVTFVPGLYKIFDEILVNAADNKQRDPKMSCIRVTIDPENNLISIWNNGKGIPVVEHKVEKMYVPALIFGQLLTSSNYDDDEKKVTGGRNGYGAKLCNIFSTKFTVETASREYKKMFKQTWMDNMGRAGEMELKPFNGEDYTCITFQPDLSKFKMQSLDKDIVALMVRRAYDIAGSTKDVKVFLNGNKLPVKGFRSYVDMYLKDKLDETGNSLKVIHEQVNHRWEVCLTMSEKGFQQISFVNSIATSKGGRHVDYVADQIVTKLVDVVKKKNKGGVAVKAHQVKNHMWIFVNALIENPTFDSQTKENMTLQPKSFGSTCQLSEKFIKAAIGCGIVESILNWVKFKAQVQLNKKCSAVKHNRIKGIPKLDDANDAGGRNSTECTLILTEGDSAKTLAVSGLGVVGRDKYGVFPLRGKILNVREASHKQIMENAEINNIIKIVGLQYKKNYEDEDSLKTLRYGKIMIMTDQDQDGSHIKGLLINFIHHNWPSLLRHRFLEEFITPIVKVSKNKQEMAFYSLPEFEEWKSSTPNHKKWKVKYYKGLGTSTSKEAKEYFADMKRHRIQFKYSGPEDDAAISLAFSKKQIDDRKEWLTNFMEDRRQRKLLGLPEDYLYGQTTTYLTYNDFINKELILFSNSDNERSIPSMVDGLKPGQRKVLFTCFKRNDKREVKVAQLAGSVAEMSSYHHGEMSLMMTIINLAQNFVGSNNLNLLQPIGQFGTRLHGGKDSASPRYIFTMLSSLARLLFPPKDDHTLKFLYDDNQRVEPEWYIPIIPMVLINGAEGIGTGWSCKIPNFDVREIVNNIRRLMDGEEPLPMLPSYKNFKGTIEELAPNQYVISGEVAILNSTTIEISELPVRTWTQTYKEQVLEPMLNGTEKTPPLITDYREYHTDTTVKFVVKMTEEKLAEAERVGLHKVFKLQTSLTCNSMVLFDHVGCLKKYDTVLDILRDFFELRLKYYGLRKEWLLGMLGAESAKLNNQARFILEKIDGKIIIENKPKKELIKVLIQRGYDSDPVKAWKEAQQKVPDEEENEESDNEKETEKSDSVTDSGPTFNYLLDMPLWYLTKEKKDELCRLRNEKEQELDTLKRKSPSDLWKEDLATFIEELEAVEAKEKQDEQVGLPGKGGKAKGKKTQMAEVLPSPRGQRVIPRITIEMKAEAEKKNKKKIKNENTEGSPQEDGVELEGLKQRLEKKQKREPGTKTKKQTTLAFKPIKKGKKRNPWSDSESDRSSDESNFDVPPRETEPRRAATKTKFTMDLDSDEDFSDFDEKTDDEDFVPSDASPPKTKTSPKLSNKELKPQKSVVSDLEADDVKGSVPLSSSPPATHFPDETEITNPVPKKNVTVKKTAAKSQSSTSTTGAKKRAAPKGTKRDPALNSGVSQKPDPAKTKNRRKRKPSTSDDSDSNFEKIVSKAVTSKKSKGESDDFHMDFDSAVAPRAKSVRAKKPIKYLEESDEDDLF
Summary of the method: (§2)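 Human topo II (0.3 U) with 0.2 μg pBR322 in 50 mM Tris–HCl pH 8.0, 120 mM KCl, 10 mM MgCl2, 0.5 mM ATP, 0.5 mM DTT and BSA. Compound at 20 or 100 μM, 37 °C for 30 min. Stopped with 0.77% SDS/77 mM EDTA, run on 1% agarose at 1.5 V/cm for 10 h in TBE, stained with ethidium bromide.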

[4] = molecular target: DNA topoisomerase 2-alpha (Homo sapiens) (UniProt P11388); assay: Inhibition of human topoisomerase 2 alpha-mediated relaxation of supercoiled pBR322 DNA at 20 uM after 30 mins by agarose gel electrophoresis; summary of the method: as §2
[5] = tested on: DU-145; assay: Cytotoxicity against human DU145 cells after 3 days; type: functional, cell-based; conditions: DU-145, 72 h
Summary of the method: (§3)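 Cells seeded at 2–4 × 10⁴ per well and held overnight at 37 °C, 5% CO₂ in medium with 10% FBS. On day 1 the medium was replaced with medium holding graded compound concentrations. Absorbance read at 450 nm. IC50 from a four-parameter logistic fit of the 450 nm readings.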

[6] = tested on: MCF7; assay: Cytotoxicity against human MCF7 cells after 3 days; type: functional, cell-based; conditions: MCF7, 72 h; summary of the method: as §3
[7] = tested on: MDA-MB-231; assay: Cytotoxicity against human MDA-MB-231 cells after 3 days; type: functional, cell-based; conditions: MDA-MB-231, 72 h; summary of the method: as §3
[8] = tested on: HCT-116; assay: Cytotoxicity against human HCT116 cells after 3 days; type: functional, cell-based; conditions: HCT-116, 72 h; summary of the method: as §3
[9] = tested on: HeLa; assay: Cytotoxicity against human HeLa cells after 3 days; type: functional, cell-based; conditions: 72 h; summary of the method: as §3

Compound	inhibition [1] [%]	inhibition [2] [%]	inhibition [3] [%]	inhibition [4] [%]	IC50 [5] [µM]	IC50 [6] [µM]	IC50 [7] [µM]	IC50 [8] [µM]	IC50 [9] [µM]
Cc1ccc(-c2cc(-c3ccsc3)nc(-c3sccc3C)c2)o1	0	0	0	0	–	–	–	–	–
c1cc(-c2cc(-c3ccsc3)nc(-c3ccsc3)c2)co1	0	0	12	4	–	–	–	–	–
CC[C@@]1(O)C(=O)OCc2c1cc1n(c2=O)Cc2cc3ccccc3nc2-1 [CAMPTOTHECIN]	41	54	–	–	1.46	7.42	1.1	2.77	1.85
Cc1ccsc1-c1cc(-c2ccoc2)cc(-c2sccc2C)n1	15	30	0	0	–	–	–	–	–
Cc1ccc(-c2cc(-c3cccs3)nc(-c3cccs3)c2)o1	0	3	8	0	–	–	–	–	–
Cc1ccsc1-c1cc(-c2ccoc2)cc(-c2cccs2)n1	3	9	3	7	–	–	–	–	–
Cc1ccc(-c2cc(-c3cccs3)nc(-c3cc(C)sc3C)c2)o1	0	5	0	0	–	–	–	–	–
Cc1ccc(-c2cc(-c3ccsc3)nc(-c3ccsc3)c2)o1	0	0	5	0	–	–	–	–	–
Clc1ccc(-c2cc(-c3cccs3)nc(-c3cccs3)c2)o1	12	42	35	0	88.1	> 100	54.8	95.5	55.2
Cc1ccsc1-c1cc(-c2ccco2)cc(-c2sccc2C)n1	88	92	23	14	98.2	> 100	38.3	> 100	35.8
c1coc(-c2cc(-c3ccsc3)nc(-c3ccsc3)c2)c1	0	0	32	0	–	–	–	–	–
COc1cccc2c1C(=O)c1c(O)c3c(c(O)c1C2=O)C[C@@](O)(C(=O)CO)C[C@@H]3O[C@H]1C[C@H](N)[C@H](O)[C@H](C)O1 [DOXORUBICIN HYDROCHLORIDE]	–	–	–	–	1.3	–	1.16	–	1.6
